Experimental data: ChEMBL document CHEMBL3808289, “Discovery of a Selective Series of Inhibitors of Plasmodium falciparum HDACs” (ACS Med Chem Lett, 2016)
Active and inactive are the calls of the source. No cut-off for these calls is given here.

Experiments:
Histone deacetylase 1 = Histone deacetylase 1 (Homo sapiens, UniProt Q13547); test: Inhibition of recombinant human His-tagged HDAC1 expressed in insect cells preincubated for 10 mins followed by addition of FLUOR DE LYS as fluorescent substrate measured after 1 hr by spectrophotometry
Plasmodium falciparum = test: Antimalarial activity against Plasmodium falciparum 3D7 infected human erythrocytes assessed as parasite growth inhibition after 72 hrs by spectrophotometry; assay type: functional, organism-based; details: 3D7, 72 h
How it was run: (§1)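 Cell-based read-outs (parasite growth in erythrocytes; class I HDAC activity in HeLa) were run with multiple repetitions of each assay to limit variability.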

[1] = Inhibition of class 1 histone deacetylase in human HeLa cells using FLUOR DE LYS as fluorescent substrate after 4 hrs by spectrophotometry; assay type: cell-based; how it was run: as §1
HDAC1 = test: Selectivity index, ratio of IC50 for HDAC1 in human HeLa cells to EC50 for Plasmodium falciparum 3D7 infected human erythrocytes; assay type: toxicity, cell-based; details: read-out: Ratio IC50/EC50
[2] = system: Plasmodium falciparum 3D7; test: Inhibition of recombinant Plasmodium falciparum 3D7 Flag-tagged HDAC1 Y301H mutant assessed as loss of enzyme activity
How it was run: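 The Y301H mutant is a putative catalytic-site mutant of PfHDAC1. It was expressed as a Flag-fusion in insect or mammalian cells and purified on anti-Flag affinity gel. Deacetylase activity was measured in vitro with fluorogenic substrates, alongside wild-type PfHDAC1.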

[3] = Oral bioavailability in NMRI mouse at 10 mg/kg; assay type: ADME, organism-based; details: in vivo
Plasma = test: Drug uptake in NMRI mouse plasma at 10 mg/kg, po; assay type: ADME, organism-based; details: in vivo
[4] = Clearance in NMRI mouse plasma; assay type: ADME, organism-based
[5] = Clearance in NMRI mouse plasma 2 mg/kg, iv by LC-MS/MS analysis; assay type: ADME, organism-based

Sequence of Histone deacetylase 1 (Q13547 whole entry): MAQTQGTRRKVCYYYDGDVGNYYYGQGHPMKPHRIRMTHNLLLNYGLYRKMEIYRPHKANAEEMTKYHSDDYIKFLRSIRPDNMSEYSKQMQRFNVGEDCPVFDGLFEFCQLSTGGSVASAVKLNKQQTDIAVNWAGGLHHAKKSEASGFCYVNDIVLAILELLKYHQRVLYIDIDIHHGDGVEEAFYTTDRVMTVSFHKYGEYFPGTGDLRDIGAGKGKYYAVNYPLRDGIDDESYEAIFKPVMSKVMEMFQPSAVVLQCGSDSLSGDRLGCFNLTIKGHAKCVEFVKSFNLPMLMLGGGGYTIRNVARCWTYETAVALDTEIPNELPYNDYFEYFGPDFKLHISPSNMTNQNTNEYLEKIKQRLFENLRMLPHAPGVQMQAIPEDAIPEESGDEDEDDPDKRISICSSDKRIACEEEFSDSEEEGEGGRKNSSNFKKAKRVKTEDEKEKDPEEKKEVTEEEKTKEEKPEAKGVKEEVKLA

| IC50 (Histone deacetylase 1) [nM] | IC50 [1] [µM] | bioavailability [3] [%] | SMILES | EC50 (Plasmodium falciparum) [nM] | selectivity ratio (HDAC1) | inhibition [2] | Drug uptake (Plasma) | clearance [4] [mL/min/kg] | clearance [5] [mL/min/kg] |
| --- | --- | --- | --- | --- | --- | --- | --- | --- | --- |
| > 5000 | > 25 | – | CNC(=O)CCCCC[C@H](NC(=O)c1cncs1)c1ncc(-c2ccc3cccnc3c2)[nH]1 | 3810 | > 6.6 | – | – | – | – |
| 2160 | 8.13 | – | CNC(=O)CCCCC[C@H](NC(=O)c1cncs1)c1ncc(-c2ccc(-c3cscn3)cc2)[nH]1 | 570 | 14 | – | – | – | – |
| – | – | – | CCC(=O)CCCCC[C@H](NC(=O)C1CN(C)C1)c1ncc(-c2cc3ccccc3nc2OC)[nH]1 | – | – | inactive | – | – | – |
| 1760 | 6.65 | 20 | CNC(=O)CCCCC[C@H](NC(=O)Cn1ccnn1)c1ncc(-c2cc3ccccc3nc2OC)[nH]1 | 1760 | 3.8 | – | – | – | – |
| 2490 | 20.5 | – | CNC(=O)CCCCC[C@H](NC(=O)c1cncs1)c1ncc(-c2ccc(-n3cccn3)cc2)[nH]1 | 900 | 23 | – | – | – | – |
| 2620 | 20.1 | – | CNC(=O)CCCCC[C@H](NC(=O)c1cncs1)c1ncc(-c2ccc3ccnc(OC)c3c2)[nH]1 | 4860 | 4.1 | – | – | – | – |
| > 2500 | > 25 | – | CNC(=O)CCCCC[C@H](NC(=O)c1cncs1)c1ncc(-c2ccc3[nH]cnc3c2)[nH]1 | 12000 | > 2.1 | – | – | – | – |
| 2120 | 7.63 | – | CNC(=O)CCCCC[C@H](NC(=O)c1cncs1)c1ncc(-c2ccc3[nH]ncc3c2)[nH]1 | 630 | 12 | – | – | – | – |
| 600 | 4.75 | – | CNC(=O)CCCCC[C@H](NC(=O)c1cncs1)c1ncc(-c2ccc3ccncc3c2)[nH]1 | 270 | 18 | – | – | – | – |
| > 5000 | > 25 | – | CNC(=O)CCCCC[C@H](NC(=O)c1cncs1)c1ncc(-c2ccc(-c3ccccc3)cc2)[nH]1 | 7570 | > 3.3 | – | – | – | – |
| > 2500 | > 25 | – | CNC(=O)CCCCC[C@H](NC(=O)c1cncs1)c1ncc(-c2cc3ccccc3[nH]c2=O)[nH]1 | 500 | > 54 | – | – | – | – |
| 1280 | 6.33 | – | CNC(=O)CCCCC[C@H](NC(=O)c1cncs1)c1ncc(-c2ccc3[nH]ccc3c2)[nH]1 | 330 | 19 | – | – | – | – |
| > 5000 | > 25 | – | CNC(=O)CCCCC[C@H](NC(=O)c1cncs1)c1ncc(-c2ccc3[nH]nnc3c2)[nH]1 | 10000 | > 2.5 | – | – | – | – |
| 320 | 1.7 | – | CNC(=O)CCCCC[C@H](NC(=O)c1cncs1)c1ncc(-c2ccc3ccccc3c2)[nH]1 | 300 | 5.7 | – | – | – | – |
| 390 | 1.37 | – | CNC(=O)CCCCC[C@H](NC(=O)c1cncs1)c1ncc(-c2ccc3cc(OC)ncc3c2)[nH]1 | 100 | 14 | – | – | – | – |
| – | 0.89 | 10 | CNC(=O)CCCCC[C@H](NC(=O)c1cncs1)c1ncc(-c2cc3ccccc3nc2OC)[nH]1 | 570 | – | – | – | – | – |
| 23900 | > 25 | – | CNC(=O)CCCCC[C@H](NC(=O)c1cncs1)c1ncc(-c2ccc3ccccc3c2C)[nH]1 | 23700 | > 1 | – | – | – | – |
| > 2500 | > 25 | – | CNC(=O)CCCCC[C@H](NC(=O)c1cncs1)c1ncc(-c2cccc3cccnc23)[nH]1 | 8280 | > 3 | – | – | – | – |
| 290 | 2.04 | – | CNC(=O)CCCCC[C@H](NC(=O)c1cncs1)c1ncc(-c2ccc3cc(C(F)(F)F)ncc3c2)[nH]1 | 100 | 20 | – | – | – | – |

| SMILES | IC50 (Histone deacetylase 1) [nM] | IC50 [1] [µM] | bioavailability [3] [%] | EC50 (Plasmodium falciparum) [nM] | selectivity ratio (HDAC1) | inhibition [2] | Drug uptake (Plasma) | clearance [4] [mL/min/kg] | clearance [5] [mL/min/kg] |
| --- | --- | --- | --- | --- | --- | --- | --- | --- | --- |
| CNC(=O)CCCCC[C@H](NC(=O)C12CCN(CC1)CC2)c1ncc(-c2ccc3ccccc3c2)[nH]1 | 340 | 3.77 | – | 310 | 12 | – | Not Active | 60 | – |
| CCC(=O)CCCCC[C@H](NC(=O)C12CCN(CC1)CC2)c1ncc(-c2ccc3ccccc3c2)[nH]1 | 1.4 | 0.094 | – | 38 | 2.5 | – | – | – | – |
| CNC(=O)CCCCC[C@H](NC(=O)C12CCN(CC1)CC2)c1ncc(-c2cc3ccccc3nc2OC)[nH]1 | 250 | 2.45 | – | 520 | 4.7 | – | Not Active | – | 10 |
